Assay results: ChEMBL document CHEMBL1949493, “Discovery of s-nitrosoglutathione reductase inhibitors: potential agents for the treatment of asthma and other inflammatory diseases” (ACS Med Chem Lett, 2011)
The source made the active and inactive calls. The rule behind the calls is not given here.

Key:
[1] = Inhibition of S-nitrosoglutathione reductase expressed in Escherichia coli using GSNO as substrate measured for 3 mins by spectrophotometry
Mus musculus [2] = test: Antiasthmatic activity in ovalbumin-sensitized BALB/c mouse assessed as inhibition of ovalbumin-induced easonophil infiltration into lungs at 0.0005 to 30 mg/kg, iv administered from 30 mins to 72 hrs prior to assesment by light microscopy; assay type: functional, organism-based
In short: (§1)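 Ovalbumin-induced asthma model in mice, dosed by single IV administration. Read-out was eosinophil infiltration into the lungs.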

Mus musculus [3] = test: Antiasthmatic activity in ovalbumin-sensitized BALB/c mouse assessed as inhibition of methacholine-induced bronchoconstriction at 0.0005 to 30 mg/kg, iv administered from 30 mins to 48 hrs prior to assessment by whole body plethysmography
Mus musculus [4] = test: Antiinflammatory activity in C57B1/6 mouse IBD model assessed as inhibition of DSS-induced inflammatory response at 1 mg/kg, iv or po administered for 10 days from 2 days prior to and up to 2 days post DSS-challenge; assay type: functional, organism-based; parameters: dose 1 mg/kg
In short: (§2)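 Mouse model of DSS-induced IBD. Dosing was oral or IV at 1 and 10 mg/kg/day for 10 days.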

[5] = Plasma clearance in BALB/c mouse at 2 mg/kg, iv; assay type: ADME, organism-based; parameters: dose 2 mg/kg, route intravenous
Mus musculus [6] = test: Antiinflammatory activity in C57B1/6 mouse IBD model assessed as inhibition of DSS-induced inflammatory response at 10 mg/kg, iv or po administered for 10 days from 2 days prior to and up to 2 days post DSS-challenge; assay type: functional, organism-based; parameters: dose 10 mg/kg; in short: as §2
[7] = Oral bioavailability in BALB/c mouse at 10 mg/kg; assay type: ADME, organism-based; conditions: in vivo
Mus musculus [8] = test: Antiasthmatic activity in C57B1/6 mouse COPD model assessed as inhibition of porcine pancreatic elastase-induced emphysema at 0.1 to 10 mg/kg, po after 7 to 14 days by light microscopy; assay type: functional, organism-based
Rattus norvegicus = organism: Rattus norvegicus; test: Antihypertensive activity in rat DAHL/S model assessed as reduction in high dietary salt-induced hypertension
Mus musculus [9] = test: Antiasthmatic activity in ovalbumin-sensitized BALB/c mouse assessed as inhibition of methacholine-induced bronchoconstriction at >/= 0.01 mg/kg, iv administered from 30 mins to 48 hrs prior to metacholine-challenge by whole body plethysmography; assay type: functional, organism-based; parameters: dose 0.01 mg/kg
Mus musculus [10] = test: Antiasthmatic activity in ovalbumin-sensitized BALB/c mouse assessed as inhibition of ovalbumin-induced easonophil infiltration in lungs at >/= 0.0005 mg/kg, iv administered from 30 mins to 72 hrs prior to assessment by light microscopy; assay type: functional, organism-based; parameters: dose 0.0005 mg/kg; in short: as §1
[11] = Toxicity in iv dosed CD-1 mouse administered qd for 4 days measured on day 5; assay type: organism-based; conditions: in vivo
In short: (§3)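 Read-out was the no observable adverse effect level (NOAEL) in mg/kg/day.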

Homo sapiens = organism: Homo sapiens; test: Inhibition of human recombinant delta2 opioid receptor at 10 uM by radioligand displacement assay
In short: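 Off-target screen measuring percent inhibition of receptor radioligand binding, with test compound at 10 μM.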

Salmonella typhimurium = test: Mutagenic activity in Salmonella Typhimurium; assay type: toxicity, organism-based; conditions: salmonella enterica subsp. enterica serovar typhimurium
Mus musculus [12] = test: Antiasthmatic activity in ovalbumin-sensitized iv dosed BALB/c mouse assessed as inhibition of methacholine-induced bronchoconstriction administered from 30 mins to 48 hrs prior to metacholine-challenge by whole body plethysmography; assay type: functional, organism-based
[13] = target: Voltage-gated inwardly rectifying potassium channel KCNH2 (Homo sapiens, UniProt Q12809); test: Inhibition of human ERG
Voltage-gated inwardly rectifying potassium channel KCNH2, sequence (Q12809 whole entry): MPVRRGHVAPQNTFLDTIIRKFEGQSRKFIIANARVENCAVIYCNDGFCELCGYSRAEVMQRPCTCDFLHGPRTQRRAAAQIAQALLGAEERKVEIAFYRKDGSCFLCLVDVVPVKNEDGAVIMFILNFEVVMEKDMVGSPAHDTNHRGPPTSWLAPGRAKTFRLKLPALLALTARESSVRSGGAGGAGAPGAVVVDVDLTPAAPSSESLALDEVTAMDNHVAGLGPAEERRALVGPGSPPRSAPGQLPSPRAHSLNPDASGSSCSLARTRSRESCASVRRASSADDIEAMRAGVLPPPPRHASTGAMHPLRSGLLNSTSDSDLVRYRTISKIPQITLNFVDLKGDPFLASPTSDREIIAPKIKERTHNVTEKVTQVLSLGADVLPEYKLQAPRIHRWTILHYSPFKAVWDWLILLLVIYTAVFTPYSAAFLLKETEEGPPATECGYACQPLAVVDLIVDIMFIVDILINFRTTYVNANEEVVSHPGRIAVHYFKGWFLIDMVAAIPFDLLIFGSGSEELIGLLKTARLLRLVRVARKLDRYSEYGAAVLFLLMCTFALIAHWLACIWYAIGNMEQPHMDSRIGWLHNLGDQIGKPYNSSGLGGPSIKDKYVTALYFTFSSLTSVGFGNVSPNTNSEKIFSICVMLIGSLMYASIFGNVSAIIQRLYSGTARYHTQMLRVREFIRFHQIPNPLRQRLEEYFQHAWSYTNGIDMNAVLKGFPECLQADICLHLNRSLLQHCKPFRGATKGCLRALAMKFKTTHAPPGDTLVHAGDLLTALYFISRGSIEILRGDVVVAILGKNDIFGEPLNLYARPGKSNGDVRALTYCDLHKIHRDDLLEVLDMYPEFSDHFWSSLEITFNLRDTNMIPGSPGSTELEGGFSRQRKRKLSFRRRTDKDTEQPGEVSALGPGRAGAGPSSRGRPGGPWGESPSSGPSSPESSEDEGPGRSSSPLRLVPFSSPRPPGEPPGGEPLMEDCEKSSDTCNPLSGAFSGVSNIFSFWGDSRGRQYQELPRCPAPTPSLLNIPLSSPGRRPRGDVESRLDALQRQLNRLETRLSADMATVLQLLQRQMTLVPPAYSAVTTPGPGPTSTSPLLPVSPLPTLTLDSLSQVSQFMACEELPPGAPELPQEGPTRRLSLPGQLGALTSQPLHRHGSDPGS

Mus musculus [14] = test: Antiasthmatic activity in ovalbumin-sensitized BALB/c mouse assessed as inhibition of methacholine-induced bronchoconstriction at >/= 0.01 mg/kg, iv administered prior to metacholine-challenge by whole body plethysmography; assay type: functional, organism-based; parameters: dose 0.01 mg/kg; conditions: TDE = time-dependent effect
[15] = Toxicity in po dosed CD-1 mouse administered qd for 4 days measured on day 5; assay type: organism-based; conditions: in vivo; in short: as §3

Oc1ccc(-n2c(Cc3nnn[nH]3)ccc2-c2ccc(-n3ccnc3)cc2)cc1 gave an IC50 [1] of 18 nM.

Cc1cc(C(N)=O)ccc1-n1c(CCC(=O)O)ccc1-c1ccc(Cl)cc1N(C)C showed an IC50 [1] of 350 nM.

For COc1ccc(-c2ccc(CCC(=O)O)n2-c2ccc(C(N)=O)cc2)cc1, the IC50 [1] was 460 nM.

COc1ccc(-c2ccc(CCc3nnn[nH]3)n2-c2ccc(C(N)=O)cc2C)cc1 gave an IC50 [1] of 1530 nM.

With COc1cc(Cl)ccc1-c1ccc(CCC(=O)O)n1-c1ccc(C(N)=O)cc1C the Activity (Mus musculus [2]) was “Active”, the IC50 [1] was 56 nM and the Activity (Mus musculus [3]) was “Active”. The Activity (Mus musculus [4]) was “Active”, the clearance [5] was 20.2 mL/min/kg and the Activity (Mus musculus [6]) was “Active”. For the same compound, the bioavailability [7] was 22.4%, the Activity (Mus musculus [8]) was “Active” and the Activity (Rattus norvegicus) was “Active”.

For Cc1cc(C(N)=O)ccc1-n1c(CCC(=O)O)ccc1-c1ccc(Cl)cc1F, the IC50 [1] was 120 nM.

In the case of Oc1ccc(-n2c(Cc3nnn[nH]3)ccc2-c2ccc(Br)cc2)cc1, the IC50 [1] is reported as 4350 nM.

Work on Cc1cc(C(N)=O)ccc1-n1c(CCC(=O)O)ccc1-c1ccc(C(F)(F)F)cc1 yielded an IC50 [1] of 3990 nM.

In the case of Oc1ccc(-n2c(CCc3nnn[nH]3)ccc2-c2ccc(Br)cc2)cc1, the IC50 [1] is reported as 450 nM.

For Cc1cc(C(N)=O)ccc1-n1c(CCC(=O)O)ccc1-c1ccc(Cl)cc1C(F)(F)F, the IC50 [1] was 330 nM.

In the case of CCOc1cc(Cl)ccc1-c1ccc(CCC(=O)O)n1-c1ccc(C(N)=O)cc1C, the IC50 [1] is reported as 170 nM.

With Cc1cc(C(N)=O)ccc1-n1c(CCC(=O)O)ccc1-c1ccc(Cl)cc1O the Activity (Mus musculus [2]) was “Active”, the IC50 [1] was 55 nM and the Activity (Mus musculus [3]) was “Active”. The Activity (Mus musculus [4]) was “Active”, the clearance [5] was 33.4 mL/min/kg and the Activity (Mus musculus [6]) was “Active”. For the same compound, the bioavailability [7] was 2.72%, the Activity (Mus musculus [8]) was “Active” and the Activity (Rattus norvegicus) was “Active”.

Compound COc1cc(Br)ccc1-c1ccc(CCC(=O)O)n1-c1ccc(C(N)=O)cc1C has an IC50 [1] of 96 nM, a clearance [5] of 22.4 mL/min/kg and a bioavailability [7] of 21.8%.

With CCCOc1cc(Cl)ccc1-c1ccc(CCC(=O)O)n1-c1ccc(C(N)=O)cc1C the IC50 [1] was 110 nM.

Cc1cc(C(N)=O)ccc1-n1c(CCC(=O)O)ccc1-c1ccc(Cl)cc1C(N)=O gave an IC50 [1] of 160 nM.

With Cc1cc(C(N)=O)ccc1-n1c(CCC(=O)O)ccc1-c1ccc(O)cc1 the IC50 [1] was 160 nM.

COc1ccc(-c2ccc(Cc3nnn[nH]3)n2-c2ccc(C(N)=O)cc2C)cc1 showed an IC50 [1] of 2910 nM.

Compound Cc1cc(C(N)=O)ccc1-n1c(CCc2nnn[nH]2)ccc1-c1ccc(Br)cc1 has an IC50 [1] of 190 nM.

In the case of Cc1cc(C(N)=O)ccc1-n1c(CCC(=O)O)ccc1-c1ccc(Cl)cc1Cl, the IC50 [1] is reported as 160 nM.

With Cc1cc(C(N)=O)ccc1-n1c(CCC(=O)O)ccc1-c1ccc(C#N)cc1 the IC50 [1] was 563 nM, the clearance [5] was 25.5 mL/min/kg and the bioavailability [7] was 16.3%.

In the case of Cc1cc(C(N)=O)ccc1-n1c(CCC(=O)O)ccc1-c1ccc(-n2ccnc2)cc1 [N6022], the Activity (Mus musculus [9]) is reported as “Active”, the Activity (Mus musculus [10]) is reported as “Active” and the NOAEL at 96 h [11] is reported as 30 mg/kg. The inhibition (Homo sapiens) was 66%, the IC50 [1] was 20 nM and the Activity (Mus musculus [4]) was “Active”. The Activity (Salmonella typhimurium) was “Non-toxic”, the Activity (Mus musculus [12]) was “Dose-dependent effect” and the INH [13] was > 100 µM. The Activity (Mus musculus [6]) was “Active”, the Activity (Mus musculus [14]) was “tde” and the NOAEL at 96 h [15] was 100 mg/kg.

For Cc1cc(C(N)=O)ccc1-n1c(CCC(=O)O)ccc1-c1ccccc1, the IC50 [1] was 360 nM, the clearance [5] was 11.8 mL/min/kg and the bioavailability [7] was 46.8%.

For Cc1cc(C(N)=O)ccc1-n1c(CCC(=O)O)ccc1-c1ccc(Cl)cc1NC=O, the IC50 [1] was 580 nM.

COc1ccc(-c2ccc(CCC(=O)O)n2-c2ccc(C(N)=O)cc2Cl)cc1 showed an IC50 [1] of 190 nM.

Compound COc1ccc(-c2ccc(CCC(=O)O)n2-c2ccc(C(N)=O)cc2C(F)(F)F)cc1 has an IC50 [1] of 450 nM.

For NC(=O)c1ccc(-n2c(CCC(=O)O)ccc2-c2ccccc2)cc1, the IC50 [1] was 570 nM, the clearance [5] was 8.9 mL/min/kg and the bioavailability [7] was 86.5%.

Work on COc1ccc(-c2ccc(CCC(=O)O)n2-c2ccc(C(N)=O)cc2F)cc1 yielded an IC50 [1] of 240 nM.

Work on Cc1cc(C(N)=O)ccc1-n1c(CCC(=O)O)ccc1-c1ccc(Cl)cc1 yielded an IC50 [1] of 120 nM, a clearance [5] of 16 mL/min/kg and a bioavailability [7] of 20.7%.

Cc1cc(C(N)=O)ccc1-n1c(CCC(=O)O)ccc1-c1ccc(C(N)=O)cc1 gave an IC50 [1] of 3920 nM.

For Cc1cc(C(N)=O)ccc1-n1c(CCC(=O)O)ccc1-c1ccc(F)cc1, the IC50 [1] was 500 nM.

For Oc1ccc(-n2c(CCc3nnn[nH]3)ccc2-c2ccc(-n3ccnc3)cc2)cc1, the IC50 [1] was 300 nM.

Compound COc1ccc(-c2ccc(CCC(=O)O)n2-c2ccc(C(N)=O)cc2C)c(Cl)c1 has an IC50 [1] of 200 nM.

With Cc1cc(C(N)=O)ccc1-n1c(CCC(=O)O)ccc1-c1ccc(Br)cc1 the Activity (Mus musculus [2]) was “Active”, the NOAEL at 96 h [11] was 50 mg/kg and the IC50 [1] was 160 nM. For the same compound, the Activity (Mus musculus [3]) was “Active”, the Activity (Mus musculus [4]) was “Active” and the clearance [5] was 21.4 mL/min/kg. For the same compound, the Activity (Mus musculus [6]) was “Active”, the bioavailability [7] was 18% and the Activity (Mus musculus [8]) was “Active”. The Activity (Rattus norvegicus) was “Active”.

In the case of COc1ccc(-c2ccc(CCC(=O)O)n2-c2ccc(C(N)=O)cc2C)cc1, the Activity (Mus musculus [2]) is reported as “Active”, the NOAEL at 96 h [11] is reported as 50 mg/kg and the IC50 [1] is reported as 210 nM. For the same compound, the Activity (Mus musculus [3]) was “Active”, the Activity (Mus musculus [4]) was “Active” and the Activity (Mus musculus [6]) was “Active”. For the same compound, the Activity (Mus musculus [8]) was “Active” and the Activity (Rattus norvegicus) was “Active”.

Cc1cc(C(N)=O)ccc1-n1c(Cc2nnn[nH]2)ccc1-c1ccc(Br)cc1 showed an IC50 [1] of 560 nM.
